In PubChem BioAssay AID504382 (The Scripps Research Institute Molecular Screening Center, 2011):
Hit rate of the full screen: of about 2,500 compounds, about 460 (18%) were called active. These entries were drawn from the full list. Unmarked numbers belong to inactive results.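 How the source made its calls: active means mean activation above a cutoff of low control average plus 3 SD from the earlier screen (cut at about 12% in these data); inactive means the rest.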

Assay: IANBD-channel fluorescence artefacts in buffer – biochemical, artefact control for cardiac RTF calcium sensitizer project, confirmation (AID 504382)
Settings: IANBD fluorescence interference counterscreen, EC20 Ca2+, at 7.2 µM, active compounds read high, scaled: EC20 calcium 0, EC100 calcium 100
Procedure, shortened: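 Medium: MOPS/KCl/MgCl2/EGTA/NTA/DTT buffer, pH 7.2 | Reagent: EC20 calcium, 0.472 mM | Compound dosing: 7.2 µM single dose | Times: 15 min compound exposure at 25 °C | Signal: Fluorescence, 480/540 nm | Measure: Interference relative to controls | Repeats: Triplicate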
Work on `Cc1ccc(N=C2NC(=O)/C(=C/c3cccnc3)S2)cc1C` yielded a fluorescence artifact activation of 0.55%. Work on `O=C(Cn1c(C(F)(F)F)nc2ccccc21)NCCN1CCCC1` yielded a fluorescence artifact activation of 0.11%. With `O=C(NCC1CC1)c1cccc2c1C(=O)c1ccc(N3CCCC3)cc1S2(=O)=O` the fluorescence artifact activation was 69.4% (active). `CCn1cc(Cl)c(C(=O)NNC(=O)CCn2cc([N+](=O)[O-])cn2)n1` gave a fluorescence artifact activation of -0.04%. Work on `Clc1ccc(-n2cc(-c3ccc(Br)cc3)[n+]3c2CCCCC3)cc1` yielded a fluorescence artifact activation of -0.05%. In the case of `CC(CCc1ccc(O)cc1)NCCC(c1ccccc1)c1ccccc1` (configuration not stated), the fluorescence artifact activation was 13.1% (active). For `O=C(Nc1ccccc1)OC1CCC2CC1CCC2OC(=O)Nc1ccccc1` (configuration not stated), the fluorescence artifact activation was -0.01%. Work on `O=C(CNC(=O)c1cccc(Cl)c1)N/N=C/c1cccnc1` yielded a fluorescence artifact activation of 0.03%. Molecule `COc1cc2c3nnc(-c4ccc(F)cc4)c-3cn(Cc3ccc(C)cc3)c2cc1OC` has a fluorescence artifact activation of 0.37%. `COc1ccc(OC)c(C2=C/C(=C/c3ccccn3)C(=O)O2)c1` gave a fluorescence artifact activation of 0.07%. For `Cc1cccc(CN2C(=O)N/C(=C/c3ccc(C)s3)C2=O)c1`, the fluorescence artifact activation was 0.03%. Work on `CCOc1ccc(CN2CCN(C/C=C/c3ccc(OC)cc3)CC2CCO)cc1` (configuration not stated) yielded a fluorescence artifact activation of 0.09%. With `CCOC(=O)c1c(NC(=O)CSc2nc3cc(Cl)ccc3c(=O)n2Cc2ccco2)sc(C(=O)N(C)C)c1C` the fluorescence artifact activation was 0%. In the case of `CCOC(=O)/C(=C/C1=CC(=C/N(C)C)/C(=O)O1)C(C)=O`, the fluorescence artifact activation was 22.1% (active). With `C/C=C/c1ccc(OCCCNCC(C)O)c(OC)c1` (configuration not stated) the fluorescence artifact activation was 112% (active). Molecule `C#CCSc1nc2[nH]ncc2c(=O)[nH]1` has a fluorescence artifact activation of 0.09%. Molecule `CC(C)c1ccc(OCC(=O)NC(Cc2c[nH]c3ccccc23)C(=O)O)cc1` (configuration not stated) has a fluorescence artifact activation of 0.01%. With `O=C1NC(=S)S/C1=C/c1ccc(N2CCOCC2)o1` the fluorescence artifact activation was 1.59%. `CCCNS(=O)(=O)c1ccc2c(c1)n(C)c(=O)n2C` showed a fluorescence artifact activation of 1.63%. With `O=C(NCc1csc2ccccc12)Nc1cc(Cl)cc(Cl)c1` the fluorescence artifact activation was 0.06%. With `Cc1c(Cl)c([N+](=O)[O-])nn1CC(=O)N1CCN(C23CC4CC(CC(C4)C2)C3)CC1` the fluorescence artifact activation was 0.69%. Molecule `Cc1ccc(NC(=O)c2cc(S(=O)(=O)N3CCCCC3)ccc2N2CCOCC2)cc1S(=O)(=O)N(C)C` has a fluorescence artifact activation of 0.83%. For `Cc1ccccc1Nc1nnc(SCC(=O)c2cc3ccccc3o2)s1`, the fluorescence artifact activation was -0.07%. In the case of `CC1(C)c2ccccc2N2CC(=O)N(CC(N)=O)C21C` (configuration not stated), the fluorescence artifact activation was 20.9% (active). With `O=C(Nc1ccc(Cl)cn1)C1CCN(S(=O)(=O)c2cccs2)CC1` the fluorescence artifact activation was 74.6% (active). `N#C/C(=C\c1c[nH]c2ccccc12)C(=O)Nc1ncc(Cc2ccc(Cl)cc2Cl)s1` showed a fluorescence artifact activation of 5.66%. With `COc1cc(/C=C2\SC(=Nc3ccc(Cl)c(C(=O)O)c3)NC2=O)c(Br)c(Br)c1O` the fluorescence artifact activation was 17.6% (active). `CCOc1ccccc1C=NNC(=O)CCCCC(=O)NN=Cc1ccccc1OCC` showed a fluorescence artifact activation of 0.77%. For `Clc1ccc(-c2cn3nc4c(nc3n2)CCCC4)cc1`, the fluorescence artifact activation was 0.71%. `CN1CC[C@@H]2C(=O)N3CCc4ccc(Br)cc4[C@@H]3C[C@@H]21` showed a fluorescence artifact activation of 0.24%. `COC(=O)C1C2CC3c4[nH]c5cc(OC)ccc5c4CCN3CC2CC(OC(=O)CC(C)=O)C1OC` (configuration not stated) gave a fluorescence artifact activation of 0.13%. Molecule `COc1ccc(NC(=O)CNS(=O)(=O)c2cccs2)cc1` has a fluorescence artifact activation of -0.02%. With `CCCCN(Cc1ccccc1)S(=O)(=O)c1ccc2c(c1)n(C)c(=O)c(=O)n2C` the fluorescence artifact activation was 0.08%. Molecule `Fc1ccc(-c2nc3ccncc3[nH]2)cc1` has a fluorescence artifact activation of 1.25%. In the case of `CN1CCc2c(sc(/N=C/c3ccco3)c2C(N)=O)C1`, the fluorescence artifact activation was 0.04%. For `CC(=O)Nc1ccc(N2C(=O)CSC2c2ccc(F)cc2)cc1` (configuration not stated), the fluorescence artifact activation was 47.7% (active). For `O=c1oc2cc(O)ccc2cc1-c1nc2c(s1)CCc1ccccc1-2`, the fluorescence artifact activation was 0.02%. With `CCOC(=O)N1CCN(C(=S)Nc2ccccc2C)CC1` the fluorescence artifact activation was 7.89%. Molecule `CCOC(=O)C1(Cc2cccc(OC)c2)CCCN(Cc2nccn2CC)C1` (configuration not stated) has a fluorescence artifact activation of 0.29%. With `O=C(c1ccccc1Nc1ccc(SC(F)F)cc1)N1CCCCC1` the fluorescence artifact activation was 0.06%. `Cc1occc1C(=O)N=Nc1c(O)n(C)c2ccccc12` gave a fluorescence artifact activation of 2.27%. For `Nc1nnnn1/N=C/c1cc(Cl)cc(Cl)c1O`, the fluorescence artifact activation was 0.11%. `N#Cc1ccccc1OCC(=O)OCC(=O)c1ccc2c(c1)NC(=O)CO2` showed a fluorescence artifact activation of 5.5%. Work on `CCc1ccc(Nc2n[n+](-c3ccccc3)c(-c3ccc(N(CC)CC)cc3)s2)cc1` yielded a fluorescence artifact activation of -0.01%. For `Cc1ccccc1-n1c(SCc2c(C)noc2C)nnc1-c1cccnc1`, the fluorescence artifact activation was 0.05%. With `c1ccc(CCC2=NCCn3cccc32)cc1` the fluorescence artifact activation was 4.53%. For `O=C(COc1ccc(Cl)cc1)NCc1ccccc1`, the fluorescence artifact activation was 0.08%. Work on `Cc1c2c(n3c(nc4ccccc43)c1C#N)N(CCN1CCOCC1)CC2` yielded a fluorescence artifact activation of 0.13%. In the case of `CCOC(=O)c1[nH]c2ccc(OCC)cc2c1CCCN1C(=O)c2ccccc2C1=O`, the fluorescence artifact activation was 87.1% (active). With `CC(=O)Nc1sc(/C(C#N)=C\c2cccc(Cl)c2)nc1-c1ccc(C)cc1` the fluorescence artifact activation was 16.5% (active). Molecule `O=C(NCc1ccco1)C1CCC(N2C(=O)C3C4CCC(C4)C3C2=O)CC1` (configuration not stated) has a fluorescence artifact activation of 0.07%. `Cc1ccc(CNC(=O)c2cc(-c3ccccc3)nn2Cc2cc(C)no2)cc1` showed a fluorescence artifact activation of 0.08%. `COc1ccc(C2CC(c3ccncc3)=NN2c2ccc(S(N)(=O)=O)cc2)cc1` (configuration not stated) showed a fluorescence artifact activation of 1.86%. In the case of `COC(=O)c1cc2c(cc1NC(=O)CSCCc1ccccn1)OCO2`, the fluorescence artifact activation was 0.01%. With `CCCCCCSc1ccc([C@@H]2[C@H]3C(=O)N(CC)C(=O)[C@H]3[C@]3(C(=O)OC)CCCCN23)cc1OC` the fluorescence artifact activation was -0.04%. For `Nc1c(C(=O)C2CC2)sc2nc(-c3cccs3)cc(C(F)(F)F)c12`, the fluorescence artifact activation was 3.83%. With `CC(=O)c1ccc(NC(=O)C2CCCN(S(=O)(=O)c3c(C)[nH]c(=O)[nH]c3=O)C2)cc1` (configuration not stated) the fluorescence artifact activation was 20.3% (active). With `O=C1S/C(=C/c2ccc(N3CCOCC3)o2)C(=O)N1Cc1ccc(F)cc1` the fluorescence artifact activation was 16.8% (active). `O=C1NCCN1c1ncc([N+](=O)[O-])s1` showed a fluorescence artifact activation of 4.21%. For `CN1CCc2c(sc3c2C(=O)NC(c2ccccn2)N3)C1` (configuration not stated), the fluorescence artifact activation was 0.36%. In the case of `COc1ccc(/C=C/C(=O)c2nc3ccccc3n2CC(=O)c2ccc(OC)cc2)cc1`, the fluorescence artifact activation was -0.1%. `CC1C/C(=C/c2cccn2C)C(=O)/C(=C/c2cccn2C)C1` (configuration not stated) showed a fluorescence artifact activation of 0.08%. With `CC(C)CCN1C(=O)c2cccc3c(N)ccc(c23)C1=O` the fluorescence artifact activation was 1.45%. With `Cc1ccc(Cn2c(O)c(N=NC(=S)Nc3ccccc3F)c3cc(S(=O)(=O)N4CCOCC4)ccc32)cc1` the fluorescence artifact activation was 5.72%. With `O=[N+]([O-])c1cc(-c2nc(-c3ccncc3)no2)ccc1Cl` the fluorescence artifact activation was -0.06%. Work on `Cc1ccc[n+](-c2nc([O-])sc2C=O)c1` yielded a fluorescence artifact activation of 9.59%. `O=C(Cn1cnc2c(cnn2-c2ccccc2)c1=O)Nc1ccc(S(=O)(=O)N2CCOCC2)cc1` showed a fluorescence artifact activation of 7.41%. With `CCN(CC)c1ccc(/C=C/c2cccc[n+]2C)c(OC)c1` the fluorescence artifact activation was 22.6% (active). With `Cc1cc2c(cc1S(=O)(=O)CCC(=O)NCCc1ccccc1)OCC(=O)N2` the fluorescence artifact activation was 11.3%. With `CC1(C)CC2CC(C)(CN2C(=S)Nc2ccccc2F)C1` (configuration not stated) the fluorescence artifact activation was 0.69%. Work on `C/C(=N/NC(=O)CNC(=O)Cc1ccccc1)c1ccco1` yielded a fluorescence artifact activation of 0%. Work on `COCCCn1c(=O)/c(=C\c2ccccc2OC(C)C)s/c1=C(/C#N)C(=O)Nc1ccc(C(=O)O)cc1` yielded a fluorescence artifact activation of 0.05%. For `O=C(COC(=O)/C=C/c1ccccc1[N+](=O)[O-])NNC(=O)c1ccc(F)cc1`, the fluorescence artifact activation was 0.09%. In the case of `COc1ccccc1-c1nnc(SCc2nc3ccccc3s2)n1C`, the fluorescence artifact activation was 7.19%. Work on `CC(=O)N1CCCc2cc(S(=O)(=O)N3CCCC(C(=O)Nc4cccc(C)c4)C3)ccc21` (configuration not stated) yielded a fluorescence artifact activation of 0.1%. `COc1ccccc1NS(=O)(=O)c1cc([N+](=O)[O-])ccc1N/N=C/c1c(C)[nH]c2ccccc12` gave a fluorescence artifact activation of 4.83%. With `CN1c2ccccc2C(O)=C(C(=S)Nc2ccc(F)c(Cl)c2)S1(=O)=O` the fluorescence artifact activation was 13.6% (active). In the case of `CC(C)(ONC(=O)Nc1ccccc1Cl)C(=O)O`, the fluorescence artifact activation was 314% (active). In the case of `O=C(COc1ccc(Cl)cc1[N+](=O)[O-])N1CCCCCC1`, the fluorescence artifact activation was 0.34%. For `CN1CCN(/N=C/c2ccc(OCc3ccccc3)cc2)CC1`, the fluorescence artifact activation was 107% (active). With `C=CCNc1sc(C(=O)c2ccc(Br)s2)c(N)c1C#N` the fluorescence artifact activation was 37% (active). `COc1ccc(/C=C2\SC(=S)N(CCCC(=O)Nc3ccccc3C(=O)O)C2=O)cc1OC` gave a fluorescence artifact activation of 5.03%. For `Cc1ccc(CNC(=O)CC(C)S(=O)(=O)c2ccc3c(c2)NC(=O)CS3)o1` (configuration not stated), the fluorescence artifact activation was 45.8% (active). Work on `COc1cccc2c1C(=O)c1c(O)c3c(c(O)c1C2=O)CC(O)(C(C)=O)CC3OC1CC(N(C)C)C(O)C(C)O1` (configuration not stated) yielded a fluorescence artifact activation of 0%. For `CCN1CCN(Cc2c(O)ccc3c2O/C(=C\C=C\c2ccccc2)C3=O)CC1`, the fluorescence artifact activation was 20.6% (active). For `CCC(Oc1cc(Cl)ccc1Cl)C(=O)NNC(=O)CCC(=O)O` (configuration not stated), the fluorescence artifact activation was 0.03%. `COC(=O)c1sc(N2C(=O)C(O)=C(C(=O)c3ccc(C)o3)C2c2ccc(F)cc2)nc1C` (configuration not stated) showed a fluorescence artifact activation of 7.6%. In the case of `COc1ccc(/C=C2/SC(c3ccc(C)cc3)=NC2=O)cc1OC`, the fluorescence artifact activation was 6.74%. For `CCOc1ccc(-c2ncncc2-c2ccccc2OC)c(O)c1`, the fluorescence artifact activation was 0.08%. `Oc1ccc2ccccc2c1C=NCc1cn2ccsc2n1` gave a fluorescence artifact activation of -0.01%. `Cc1cc2nc(/C(C#N)=C\c3ccc(-c4ccccc4C(=O)O)o3)[nH]c2cc1C` showed a fluorescence artifact activation of 0.09%. `O=C(Nc1ccc(Br)cc1)c1ccc(Br)c(S(=O)(=O)Nc2cccnc2)c1` gave a fluorescence artifact activation of 4.66%.
